Source: paper PMC5696082 (Analytical biochemistry, 2017)

Tests used:
hCE2 [1] = molecular target: T1, hCE2 (Homo sapiens, UniProt O00748); test: Specific activity of hCE2 towards substrates; assay type: biochemical
T1 sequence (O00748 27-559): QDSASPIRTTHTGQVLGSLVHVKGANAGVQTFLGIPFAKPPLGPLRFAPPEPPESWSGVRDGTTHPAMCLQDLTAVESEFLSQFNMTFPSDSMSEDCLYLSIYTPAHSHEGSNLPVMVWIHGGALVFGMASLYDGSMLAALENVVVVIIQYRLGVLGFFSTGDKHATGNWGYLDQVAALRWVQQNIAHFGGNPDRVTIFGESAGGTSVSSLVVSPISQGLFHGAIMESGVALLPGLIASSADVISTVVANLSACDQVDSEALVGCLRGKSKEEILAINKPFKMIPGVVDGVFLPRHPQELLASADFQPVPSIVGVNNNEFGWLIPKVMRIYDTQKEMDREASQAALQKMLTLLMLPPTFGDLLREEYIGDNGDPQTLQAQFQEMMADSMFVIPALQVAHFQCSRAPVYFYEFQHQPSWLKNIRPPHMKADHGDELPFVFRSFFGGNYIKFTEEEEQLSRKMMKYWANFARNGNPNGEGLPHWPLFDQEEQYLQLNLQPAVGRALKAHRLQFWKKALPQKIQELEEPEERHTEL
Outline: (§1)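 Enzymes expressed in baculovirus-infected High Five cells: hCE1 CHAPS-solubilised from the 100,000 g pellet, then DEAE-purified; hCE2/hCE3 crude soluble fraction; FAAH crude insoluble fraction. Substrate added to 50 µM final in 100 mM sodium phosphate pH 8.0, 0.1 mg/mL BSA, 1% DMSO. Fluorescence read every 30 s for ≥10 min at 37°C. Rates corrected for estimated purity: hCE1 25%, hCE2 4%, hCE3 3.5% (3% in footnotes), FAAH 6.9%. Triplicates.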

Kidney S9 = test: Substrate hydrolysis by pooled tissue S9, kidney; assay type: biochemical, human
Outline: (§2)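 Commercial pooled human tissue S9 fraction added to substrate at 50 µM final in 100 mM sodium phosphate, pH 8.0, 0.1 mg/mL BSA. Fluorescence monitored every 30 s for at least 10 min at 37°C. Specific activity given as the mean of triplicates in one experiment, or mean ± standard deviation of 3 independent experiments run in triplicate.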

hCE2 [2] = molecular target: T1, hCE2; test: Kinetic properties; assay type: biochemical
hCE1 [3] = molecular target: T2, hCE1 (Homo sapiens, UniProt P23141); test: Kinetic properties; assay type: biochemical
T2 sequence (P23141 18-567): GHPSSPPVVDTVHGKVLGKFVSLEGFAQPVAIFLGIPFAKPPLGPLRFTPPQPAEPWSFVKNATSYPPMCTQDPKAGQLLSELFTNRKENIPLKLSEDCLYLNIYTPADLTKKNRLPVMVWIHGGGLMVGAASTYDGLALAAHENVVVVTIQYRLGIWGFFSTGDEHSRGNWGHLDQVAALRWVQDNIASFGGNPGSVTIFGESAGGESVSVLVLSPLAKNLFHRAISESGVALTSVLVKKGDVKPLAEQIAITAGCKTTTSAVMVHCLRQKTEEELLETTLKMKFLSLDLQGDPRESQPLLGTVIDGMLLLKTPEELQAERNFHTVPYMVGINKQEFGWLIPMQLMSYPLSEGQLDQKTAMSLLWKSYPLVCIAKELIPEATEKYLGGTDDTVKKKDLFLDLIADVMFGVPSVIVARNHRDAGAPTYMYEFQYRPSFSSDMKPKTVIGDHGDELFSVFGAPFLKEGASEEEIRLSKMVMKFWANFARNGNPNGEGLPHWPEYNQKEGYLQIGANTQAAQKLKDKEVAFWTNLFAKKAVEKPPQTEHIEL

Liver S9 = test: Substrate hydrolysis by pooled tissue S9, liver; assay type: biochemical, human
Outline: as §2

Intestine S9 = test: Substrate hydrolysis by pooled tissue S9, intestine; assay type: biochemical, human
Outline: as §2

Lung S9 = test: Substrate hydrolysis by pooled tissue S9, lung; assay type: biochemical, human
Outline: as §2

hCE1 [4] = molecular target: T2, hCE1; test: Limit of detection and quantification for hCE1 using partially purified enzyme; assay type: biochemical; details: for LOD for hCE1: S/N > 3; for LOD for hCE1 / LOQ for hCE1: [S] = 50 µM; for LOQ for hCE1: S/N > 9
Outline: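 Partially purified recombinant hCE1, without any matrix, diluted into wells with substrate at 50 µM. Assay run in 100 mM sodium phosphate, pH 8, 0.1 mg/mL BSA, 1% DMSO, at 37°C. S/N taken as mean signal of enzyme wells over the SD of […], quadruplicates in one experiment. LOD set as the lowest level with S/N > 3; LOQ as S/N > 9.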

FAAH = molecular target: T3, FAAH (Homo sapiens, UniProt O00519); test: Specific activity of FAAH towards substrates; assay type: biochemical
T3 sequence (O00519 1-579): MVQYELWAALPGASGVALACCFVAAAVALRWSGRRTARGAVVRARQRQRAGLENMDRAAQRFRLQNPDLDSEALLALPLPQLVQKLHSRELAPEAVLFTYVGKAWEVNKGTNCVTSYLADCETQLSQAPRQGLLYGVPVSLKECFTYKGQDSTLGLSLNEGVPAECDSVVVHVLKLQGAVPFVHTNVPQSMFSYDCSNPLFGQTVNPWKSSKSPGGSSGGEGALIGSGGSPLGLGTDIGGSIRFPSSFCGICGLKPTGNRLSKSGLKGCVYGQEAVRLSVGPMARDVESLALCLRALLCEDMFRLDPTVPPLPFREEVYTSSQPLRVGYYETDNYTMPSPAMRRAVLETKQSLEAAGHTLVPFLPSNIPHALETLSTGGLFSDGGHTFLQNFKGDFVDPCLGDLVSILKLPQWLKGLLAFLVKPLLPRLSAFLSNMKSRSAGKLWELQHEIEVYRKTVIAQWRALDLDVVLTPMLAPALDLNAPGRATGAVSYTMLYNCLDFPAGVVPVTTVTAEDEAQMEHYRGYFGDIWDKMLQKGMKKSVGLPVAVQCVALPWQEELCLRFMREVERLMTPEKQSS
Outline: as §1

[5] = Background hydrolysis of substrates in phosphate buffer; assay type: physicochemical
hCE1 [6] = molecular target: T2, hCE1; test: Specific activity of hCE1 towards substrates; assay type: biochemical
Outline: as §1

[7] = Kinetic mode (30 s intervals for 30 minutes)

CCCCC(C)CCC(=O)Nc1ccc(OC)nc1C (stereo not drawn) [4-MOMMP, N-(6-methoxy-2-methylpyridin-3-yl)-4-methyloctanamide]
Selectivity of hCE1 turnover compared to hCE2 (hCE2 [1]): 40- to 50 fold
hCE2 Specific activity (hCE2 [1]; Table 3, [S] = 50 µM, 37°C, pH 8, estimated 4% purity): 13 pmol/min/µg
Hydrolysis Specific Activity (hCE2 [1]; Table 6, hCE2): 6.4 ± 0.7 pmol/min/µg
Hydrolysis Specific Activity (Kidney S9): <0.05 pmol/min/µg
KM for hCE2, fold lower than that of hCE1 (hCE2 [2]): 3 fold
Catalytic efficiency of hCE1, fold lower than that of CMNA (hCE1 [3]): approximately 16 fold
Vmax with hCE1, fold lower than CMNA (hCE1 [3]): 3 fold
Vmax, fold higher with hCE1 than hCE2 (hCE1 [3]): 120 fold
Hydrolysis Specific Activity (Liver S9): 5.5 ± 0.4 pmol/min/µg
Hydrolysis Specific Activity (Intestine S9): <0.05 pmol/min/µg
Hydrolysis Specific Activity (Lung S9): 0.20 ± 0.02 pmol/min/µg
Time over which hCE1 hydrolysis remained linear (hCE1 [4]): at least 24 hours
LOD for hCE1 (hCE1 [4]; Endpoint mode 1 hour): 0.06 ng
LOQ for hCE1 (hCE1 [4]; Endpoint mode 1 hour): 2.0 ng
LOD for hCE1 (hCE1 [4]; Endpoint mode 4 hours): 0.03 ng
LOQ for hCE1 (hCE1 [4]; Endpoint mode 4 hours): 0.12 ng
LOD for hCE1 (hCE1 [4]; Endpoint mode 24 hours): 0.008 ng
LOQ for hCE1 (hCE1 [4]; Endpoint mode 24 hours): 0.03 ng
LOD for hCE1 (hCE1 [4]; [7]): 3.9 ng
LOQ for hCE1 (hCE1 [4]; [7]): 16 ng
Limit of quantification for hCE1, fold higher than CMNA (hCE1 [4]; kinetic mode, short time (<30 minutes)): 4 fold
Selectivity of hCE1 over FAAH (turnover) (FAAH): 10 fold
Background hydrolysis, fold lower than CMNA ([5]; phosphate buffer): 200 fold
Rate of background hydrolysis ([5]; phosphate buffer 100 mM, pH 8, 0.1 mg/mL BSA): 0.1 pmol/min
Turnover by hCE1, times lower than CMNA (hCE1 [6]): 10 times
Preference of hCE1 over the other esterases tested (hCE1 [6]; 13 other esterases / serine hydrolases): ≥ 10 fold
Hydrolysis Specific Activity (hCE1 [6]; Table 6, hCE1): 370 ± 27 pmol/min/µg
